# Source: ChEMBL document CHEMBL2396523, “The synthesis of isopropylidene mRNA cap analogs modified with phosphorothioate moiety and their evaluation as promoters of mRNA translation” (Bioorg Med Chem Lett, 2013)
# Key:
# [1] = Drug degradation in aqueous buffer at pH 2 after 4.5 hrs by RP HPLC analysis; assay type: physicochemical; conditions: pH 2, 4.5 h
# Summary of the method: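 Isopropylidene removal done in aqueous buffer at pH 2, 37 °C, for 4.5 h. Reaction progress followed by RP HPLC.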
# [2] = Translational activity in human immature DC assessed as total protein expression after 72 hrs by bioluminescence assay relative to m2 7,3'-OGpppG; assay type: functional
# Summary of the method: (§1)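 Luciferase-coding mRNAs made by T7 RNA polymerase in vitro transcription with the respective cap, electroporated into human immature dendritic cells. Luciferase activity measured over 72 h after electroporation, duplicate measurements. Mathematical modeling of the time course gave translational efficiency, time of maximal protein expression and total protein expression.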
# [3] = Translational activity in human immature DC assessed as time point of maximal protein expression by bioluminescence assay; assay type: functional; summary of the method: as §1
# Homo sapiens = species on record: Homo sapiens; experiment: Translational activity in human immature DC assessed as luciferase mRNA activity after 72 hrs by bioluminescence assay relative to m2 7,3'-OGpppG; assay type: functional; summary of the method: as §1
# [4] = molecular target: Eukaryotic translation initiation factor 4E (Mus musculus) (UniProt P63073); experiment: Binding affinity to mouse eIF4E by fluorescence quenching assay
# Sequence of Eukaryotic translation initiation factor 4E (Mus musculus) (P63073 whole entry): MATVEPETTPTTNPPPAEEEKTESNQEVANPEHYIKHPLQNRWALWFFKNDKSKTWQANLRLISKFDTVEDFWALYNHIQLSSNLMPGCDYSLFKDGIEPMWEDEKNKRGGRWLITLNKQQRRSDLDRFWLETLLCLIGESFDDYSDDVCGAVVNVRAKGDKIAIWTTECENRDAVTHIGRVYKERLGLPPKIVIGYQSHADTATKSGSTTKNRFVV
# Summary of the method: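 Murine eIF4E titrated with cap analog solution; intrinsic Trp fluorescence quenching recorded at 337 nm with excitation at 280 nm. Equilibrium association constant (KAS) of the cap analog–eIF4E complex derived from the titration curves.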
# Oryctolagus cuniculus = species on record: Oryctolagus cuniculus; experiment: Translational activity in Flexi rabbit reticulocyte lysate assessed as luciferase mRNA activity after 60 mins relative to m7GpppG; assay type: functional
# Summary of the method: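 Luciferase mRNAs capped by in vitro transcription, added at several concentrations to rabbit reticulocyte lysate optimized for cap-dependent translation. Luminometry of luciferase activity 60 min after mRNA addition. Translation efficiency taken from slope of luciferase activity versus mRNA concentration, averaged over replicate experiments.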
SMILES,Stability [1],Ratio (Homo sapiens),Ka [4],Ratio (Oryctolagus cuniculus),Ratio [2],TIME [3]
C[n+]1cn([C@@H]2O[C@H](COP(=O)([O-])OP(=O)(S)OP(=O)(O)OC[C@H]3O[C@@H](n4cnc5c(=O)[nH]c(N)nc54)[C@H](O)[C@@H]3O)[C@@H]3OC(C)(C)O[C@H]32)c2nc(N)nc(O)c21 (mixture of isomers; 2b) [listing 1 of 2 here],Stable,–,–,–,–,–
C[n+]1cn([C@@H]2O[C@H](COP(=O)([O-])OP(=O)(S)OP(=O)(O)OC[C@H]3O[C@@H](n4cnc5c(=O)[nH]c(N)nc54)[C@H](O)[C@@H]3O)[C@@H]3OC(C)(C)O[C@H]32)c2nc(N)nc(O)c21 (mixture of isomers; 2b) [listing 2 of 2 here],–,1.08,9.2 µM⁻¹,1.16,0.97,8.9 h
C[n+]1cn([C@@H]2O[C@H](COP(=O)(O)OP(=O)([O-])OP(=O)(O)OC[C@H]3O[C@@H](n4cnc5c(=O)[nH]c(N)nc54)[C@H](O)[C@@H]3O)[C@@H]3OC(C)(C)O[C@H]32)c2nc(N)nc(O)c21,–,–,2.9 µM⁻¹,0.8,–,–

# Continued, in another order:
Stability [1],Ratio (Homo sapiens),Ka [4],Ratio (Oryctolagus cuniculus),SMILES,Ratio [2],TIME [3]
–,1.23,5.6 µM⁻¹,1.33,C[n+]1cn([C@@H]2O[C@H](COP(=O)([O-])OP(=O)(S)OP(=O)(O)OC[C@H]3O[C@@H](n4cnc5c(=O)[nH]c(N)nc54)[C@H](O)[C@@H]3O)[C@@H]3OC(C)(C)O[C@H]32)c2nc(N)nc(O)c21 (mixture of isomers; 2a),1.62,11.1 h
–,–,10.2 µM⁻¹,1.32,CO[C@H]1[C@@H](O)[C@H](n2c[n+](C)c3c(O)nc(N)nc32)O[C@@H]1COP(=O)(O)OP(=O)([O-])OP(=O)(O)OC[C@H]1O[C@@H](n2cnc3c(=O)[nH]c(N)nc32)[C@H](O)[C@@H]1O,–,9.25 h
